Assay results as given in ChEMBL document CHEMBL5674890, “Selective inhibition of CBP/p300 HAT by A-485 results in suppression of lipogenesis and hepatic gluconeogenesis” (Cell Death Dis, 2020).
Calls of active or inactive are those of the source. The rule behind the calls is not given here.

Legend:
Mus musculus [1] = assay: Anti-obesity activity in 16 hrs fasted C57BL/6 mouse supplemented with normal chow diet assessed as decrease in blood glucose level at 20 mg/kg/day, ip administered for 1 week measured after 15 to 30 mins by pyruvate tolerance test; format: functional, organism-based; conditions: time 1.0 weeks
How it was run: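 Normal-chow male C57BL/6 mice (8 weeks old) dosed ip at 20 mg·kg−1·day−1 for 7 days. Pyruvate tolerance test: 16 h fast, then pyruvate 2 g/kg body weight ip, blood glucose followed over time. Mean ± SEM, n = 5–9.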

Mus musculus [2] = assay: Inhibition of lipogenesis in C57BL/6 mouse supplemented with normal chow diet assessed as decrease in PPARgamma mRNA expression at 20 mg/kg/day, ip administered for 1 week measured measured by RT-qPCR assay; format: functional, organism-based; conditions: time 1.0 weeks
How it was run: (§1)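 Eight-week-old male C57BL/6 mice on normal chow were given 20 mg·kg−1·day−1 ip daily for 7 days or vehicle. Epididymal WAT was collected. Lipogenic, adipogenic and fatty-acid-oxidation transcripts were quantified by Trizol extraction and SYBR Green RT-qPCR. FAS, ACC, PPARγ and C/EBPα protein were assessed by western blot. n = 5–9; mean ± SEM.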

Hepatocyte [3] = assay: Inhibition of lipogenesis in mouse primary hepatocytes assessed as decrease in FASN mRNA expression at 3 uM in presence of 100 nM insulin and 5 to 25 mM glucose measured after 18 hrs by RT-qPCR assay; format: functional, cell-based
How it was run: (§2)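 Primary hepatocytes isolated from C57BL/6 mice by two-step perfusion. Cells incubated 18 h with 3 μM inhibitor, with 0 or 100 nM insulin and 5 or 25 mM glucose. Transcripts quantified by SYBR Green RT-qPCR after Trizol RNA extraction; proteins by western blot of lysates. Mean ± SEM.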

Hepatocyte [4] = assay: Inhibition of lipogenesis in mouse primary hepatocytes assessed as decrease in SCD1 mRNA expression at 3 uM in presence of 100 nM insulin and 5 to 25 mM glucose measured after 18 hrs by RT-qPCR assay; format: functional, cell-based; how it was run: as §2
Hepatocyte [5] = assay: Inhibition of lipogenesis in mouse primary hepatocytes assessed as increase in CPT1alpha mRNA expression at 3 uM in presence of 100 nM insulin and 5 to 25 mM glucose measured after 18 hrs by RT-qPCR assay; format: functional, cell-based; how it was run: as §2
Mus musculus [6] = assay: Inhibition of lipogenesis in C57BL/6 mouse supplemented with high-fat diet assessed as decrease in C/EBPalpha mRNA expression at 20 mg/kg/day, ip administered for 1 week measured measured by RT-qPCR assay; format: functional, organism-based; conditions: time 1.0 weeks
How it was run: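 Male C57BL/6 mice were fed high-fat diet for 14 weeks from 5 weeks of age, then injected ip with 20 mg·kg−1·day−1 for 7 days or given vehicle. Epididymal and inguinal WAT were weighed, examined by H&E, and analysed. Transcripts were measured by Trizol/SYBR Green RT-qPCR; proteins by western blot. n = 5–9; mean ± SEM.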

Mus musculus [7] = assay: Inhibition of lipogenesis in C57BL/6 mouse supplemented with normal chow diet assessed as effect on UCP1 mRNA expression at 20 mg/kg/day, ip administered for 1 week measured by RT-qPCR assay; format: functional, organism-based; conditions: time 1.0 weeks; how it was run: as §1
Hepatocyte [8] = assay: Inhibition of lipogenesis in mouse primary hepatocytes assessed as increase in MCAD mRNA expression at 3 uM in presence of 100 nM insulin and 5 to 25 mM glucose measured after 18 hrs by RT-qPCR assay; format: functional, cell-based; how it was run: as §2
Mus musculus [9] = assay: Inhibition of lipogenesis in C57BL/6 mouse supplemented with normal chow diet assessed as decrease in C/EBPalpha protein expression at 20 mg/kg/day, ip administered for 1 week measured measured by western blot analysis; format: functional, organism-based; conditions: time 1.0 weeks; how it was run: as §1
Mus musculus [10] = assay: Inhibition of lipogenesis in C57BL/6 mouse supplemented with normal chow diet assessed as decrease in SCD1 mRNA expression at 20 mg/kg/day, ip administered for 1 week measured by RT-qPCR assay; format: functional, organism-based; conditions: time 1.0 weeks; how it was run: as §1
Mus musculus [11] = assay: Anti-obesity activity in C57BL/6 mouse supplemented with high fat diet assessed as decrease in blood glucose level at 20 mg/kg/day, ip administered for 1 week measured by pyruvate tolerance test; format: functional, organism-based; conditions: time 1.0 weeks
How it was run: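 High-fat diet male C57BL/6 mice (14 weeks on HFD from 5 weeks of age) dosed ip at 20 mg·kg−1·day−1 for 7 days. 16 h fast, then pyruvate 2 g/kg body weight ip; blood glucose tracked.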

Mus musculus [12] = assay: Inhibition of lipogenesis in C57BL/6 mouse supplemented with normal chow diet assessed as decrease in SREBP-1c mRNA expression at 20 mg/kg/day, ip administered for 1 week measured by RT-qPCR assay; format: functional, organism-based; conditions: time 1.0 weeks; how it was run: as §1
Mus musculus [13] = assay: Inhibition of hepatic lipogenesis in C57BL/6 mouse supplemented with normal chow diet assessed as decrease in FAS protein expression at 20 mg/kg/day, ip administered for 1 week measured by western blot analysis; format: functional, organism-based; conditions: time 1.0 weeks
How it was run: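 Normal-chow male C57BL/6 mice, 8 weeks old, were injected ip at 20 mg·kg−1·day−1 daily for 7 days or given vehicle. Liver tissue was homogenized in lysis buffer, and FAS and ChREBP protein were assessed by western blot. n = 5–9.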

[14] = biological target: CREB-binding protein/Histone acetyltransferase p300 (Homo sapiens) (UniProt Q09472+Q92793); assay: Inhibition of CBP/p300 in mouse primary hepatocytes stimulated with 100 uM 8-Br-cAMP assessed as decrease in FOXO1 abundance in nucleus at 3 uM; format: cell-based; conditions: Primary hepatocyte
Chain of CREB-binding protein/Histone acetyltransferase p300 (Homo sapiens) (Q09472 whole entry, looked up): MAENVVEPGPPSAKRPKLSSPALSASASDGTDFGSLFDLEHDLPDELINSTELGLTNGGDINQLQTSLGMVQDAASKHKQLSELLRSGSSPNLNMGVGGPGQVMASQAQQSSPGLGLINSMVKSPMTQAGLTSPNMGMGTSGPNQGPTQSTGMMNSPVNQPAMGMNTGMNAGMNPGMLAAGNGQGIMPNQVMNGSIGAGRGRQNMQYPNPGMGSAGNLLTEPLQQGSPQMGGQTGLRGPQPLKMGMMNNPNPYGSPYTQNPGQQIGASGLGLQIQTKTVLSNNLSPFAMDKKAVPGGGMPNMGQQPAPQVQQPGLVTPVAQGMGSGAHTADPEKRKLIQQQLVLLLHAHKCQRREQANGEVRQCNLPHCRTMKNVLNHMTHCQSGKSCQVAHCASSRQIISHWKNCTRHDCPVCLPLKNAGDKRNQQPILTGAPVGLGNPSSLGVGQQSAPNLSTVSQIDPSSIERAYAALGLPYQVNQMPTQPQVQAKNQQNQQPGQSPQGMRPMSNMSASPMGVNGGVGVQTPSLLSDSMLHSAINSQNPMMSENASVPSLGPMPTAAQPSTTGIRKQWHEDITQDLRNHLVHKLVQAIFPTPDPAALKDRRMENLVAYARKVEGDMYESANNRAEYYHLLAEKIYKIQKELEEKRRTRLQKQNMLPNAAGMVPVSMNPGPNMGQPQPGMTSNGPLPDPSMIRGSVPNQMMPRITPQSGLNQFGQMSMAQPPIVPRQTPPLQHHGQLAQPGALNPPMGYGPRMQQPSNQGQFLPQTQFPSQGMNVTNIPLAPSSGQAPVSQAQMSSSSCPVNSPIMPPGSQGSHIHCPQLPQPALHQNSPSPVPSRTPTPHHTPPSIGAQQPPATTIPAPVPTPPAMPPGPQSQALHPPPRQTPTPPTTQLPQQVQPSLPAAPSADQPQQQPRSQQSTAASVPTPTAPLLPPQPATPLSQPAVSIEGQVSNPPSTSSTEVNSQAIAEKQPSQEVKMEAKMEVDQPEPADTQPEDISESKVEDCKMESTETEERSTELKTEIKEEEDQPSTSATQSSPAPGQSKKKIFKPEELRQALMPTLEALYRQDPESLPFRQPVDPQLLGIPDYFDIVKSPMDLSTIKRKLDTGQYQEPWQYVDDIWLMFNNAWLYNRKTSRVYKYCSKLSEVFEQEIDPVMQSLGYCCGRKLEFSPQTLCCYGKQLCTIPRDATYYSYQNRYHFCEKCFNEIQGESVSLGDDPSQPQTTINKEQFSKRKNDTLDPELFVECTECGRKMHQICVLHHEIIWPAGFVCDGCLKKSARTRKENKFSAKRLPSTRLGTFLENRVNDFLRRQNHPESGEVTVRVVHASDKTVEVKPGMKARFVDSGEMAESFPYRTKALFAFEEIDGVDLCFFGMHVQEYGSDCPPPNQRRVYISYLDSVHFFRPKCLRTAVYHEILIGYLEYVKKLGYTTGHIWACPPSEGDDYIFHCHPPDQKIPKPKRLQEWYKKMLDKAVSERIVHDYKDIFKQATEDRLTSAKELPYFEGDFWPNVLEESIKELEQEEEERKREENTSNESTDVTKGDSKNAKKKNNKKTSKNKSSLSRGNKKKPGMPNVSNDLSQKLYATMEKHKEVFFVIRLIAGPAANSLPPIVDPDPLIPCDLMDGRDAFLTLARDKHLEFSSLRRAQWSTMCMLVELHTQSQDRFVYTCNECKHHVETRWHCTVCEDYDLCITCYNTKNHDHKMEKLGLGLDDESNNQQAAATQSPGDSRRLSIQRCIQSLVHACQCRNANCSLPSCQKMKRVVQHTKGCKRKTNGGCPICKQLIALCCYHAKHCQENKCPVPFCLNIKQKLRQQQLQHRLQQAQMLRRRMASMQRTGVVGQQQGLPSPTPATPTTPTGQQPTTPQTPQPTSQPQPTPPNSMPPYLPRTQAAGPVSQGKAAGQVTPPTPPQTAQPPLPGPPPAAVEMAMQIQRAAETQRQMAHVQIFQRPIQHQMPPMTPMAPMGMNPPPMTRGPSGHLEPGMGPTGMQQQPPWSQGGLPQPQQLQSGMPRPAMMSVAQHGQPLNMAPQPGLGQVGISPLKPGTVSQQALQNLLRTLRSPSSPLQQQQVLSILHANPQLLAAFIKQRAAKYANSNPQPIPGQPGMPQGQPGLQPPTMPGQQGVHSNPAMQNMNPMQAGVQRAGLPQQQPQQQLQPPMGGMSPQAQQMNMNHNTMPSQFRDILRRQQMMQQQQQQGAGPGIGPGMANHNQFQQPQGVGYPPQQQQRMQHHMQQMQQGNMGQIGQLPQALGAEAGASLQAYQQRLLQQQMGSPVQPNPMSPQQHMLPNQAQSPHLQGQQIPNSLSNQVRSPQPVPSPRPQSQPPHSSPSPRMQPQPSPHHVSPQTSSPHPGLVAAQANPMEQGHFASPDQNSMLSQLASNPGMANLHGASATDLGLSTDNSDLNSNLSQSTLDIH
Chain of CREB-binding protein/Histone acetyltransferase p300 (Homo sapiens) (Q92793 whole entry, looked up): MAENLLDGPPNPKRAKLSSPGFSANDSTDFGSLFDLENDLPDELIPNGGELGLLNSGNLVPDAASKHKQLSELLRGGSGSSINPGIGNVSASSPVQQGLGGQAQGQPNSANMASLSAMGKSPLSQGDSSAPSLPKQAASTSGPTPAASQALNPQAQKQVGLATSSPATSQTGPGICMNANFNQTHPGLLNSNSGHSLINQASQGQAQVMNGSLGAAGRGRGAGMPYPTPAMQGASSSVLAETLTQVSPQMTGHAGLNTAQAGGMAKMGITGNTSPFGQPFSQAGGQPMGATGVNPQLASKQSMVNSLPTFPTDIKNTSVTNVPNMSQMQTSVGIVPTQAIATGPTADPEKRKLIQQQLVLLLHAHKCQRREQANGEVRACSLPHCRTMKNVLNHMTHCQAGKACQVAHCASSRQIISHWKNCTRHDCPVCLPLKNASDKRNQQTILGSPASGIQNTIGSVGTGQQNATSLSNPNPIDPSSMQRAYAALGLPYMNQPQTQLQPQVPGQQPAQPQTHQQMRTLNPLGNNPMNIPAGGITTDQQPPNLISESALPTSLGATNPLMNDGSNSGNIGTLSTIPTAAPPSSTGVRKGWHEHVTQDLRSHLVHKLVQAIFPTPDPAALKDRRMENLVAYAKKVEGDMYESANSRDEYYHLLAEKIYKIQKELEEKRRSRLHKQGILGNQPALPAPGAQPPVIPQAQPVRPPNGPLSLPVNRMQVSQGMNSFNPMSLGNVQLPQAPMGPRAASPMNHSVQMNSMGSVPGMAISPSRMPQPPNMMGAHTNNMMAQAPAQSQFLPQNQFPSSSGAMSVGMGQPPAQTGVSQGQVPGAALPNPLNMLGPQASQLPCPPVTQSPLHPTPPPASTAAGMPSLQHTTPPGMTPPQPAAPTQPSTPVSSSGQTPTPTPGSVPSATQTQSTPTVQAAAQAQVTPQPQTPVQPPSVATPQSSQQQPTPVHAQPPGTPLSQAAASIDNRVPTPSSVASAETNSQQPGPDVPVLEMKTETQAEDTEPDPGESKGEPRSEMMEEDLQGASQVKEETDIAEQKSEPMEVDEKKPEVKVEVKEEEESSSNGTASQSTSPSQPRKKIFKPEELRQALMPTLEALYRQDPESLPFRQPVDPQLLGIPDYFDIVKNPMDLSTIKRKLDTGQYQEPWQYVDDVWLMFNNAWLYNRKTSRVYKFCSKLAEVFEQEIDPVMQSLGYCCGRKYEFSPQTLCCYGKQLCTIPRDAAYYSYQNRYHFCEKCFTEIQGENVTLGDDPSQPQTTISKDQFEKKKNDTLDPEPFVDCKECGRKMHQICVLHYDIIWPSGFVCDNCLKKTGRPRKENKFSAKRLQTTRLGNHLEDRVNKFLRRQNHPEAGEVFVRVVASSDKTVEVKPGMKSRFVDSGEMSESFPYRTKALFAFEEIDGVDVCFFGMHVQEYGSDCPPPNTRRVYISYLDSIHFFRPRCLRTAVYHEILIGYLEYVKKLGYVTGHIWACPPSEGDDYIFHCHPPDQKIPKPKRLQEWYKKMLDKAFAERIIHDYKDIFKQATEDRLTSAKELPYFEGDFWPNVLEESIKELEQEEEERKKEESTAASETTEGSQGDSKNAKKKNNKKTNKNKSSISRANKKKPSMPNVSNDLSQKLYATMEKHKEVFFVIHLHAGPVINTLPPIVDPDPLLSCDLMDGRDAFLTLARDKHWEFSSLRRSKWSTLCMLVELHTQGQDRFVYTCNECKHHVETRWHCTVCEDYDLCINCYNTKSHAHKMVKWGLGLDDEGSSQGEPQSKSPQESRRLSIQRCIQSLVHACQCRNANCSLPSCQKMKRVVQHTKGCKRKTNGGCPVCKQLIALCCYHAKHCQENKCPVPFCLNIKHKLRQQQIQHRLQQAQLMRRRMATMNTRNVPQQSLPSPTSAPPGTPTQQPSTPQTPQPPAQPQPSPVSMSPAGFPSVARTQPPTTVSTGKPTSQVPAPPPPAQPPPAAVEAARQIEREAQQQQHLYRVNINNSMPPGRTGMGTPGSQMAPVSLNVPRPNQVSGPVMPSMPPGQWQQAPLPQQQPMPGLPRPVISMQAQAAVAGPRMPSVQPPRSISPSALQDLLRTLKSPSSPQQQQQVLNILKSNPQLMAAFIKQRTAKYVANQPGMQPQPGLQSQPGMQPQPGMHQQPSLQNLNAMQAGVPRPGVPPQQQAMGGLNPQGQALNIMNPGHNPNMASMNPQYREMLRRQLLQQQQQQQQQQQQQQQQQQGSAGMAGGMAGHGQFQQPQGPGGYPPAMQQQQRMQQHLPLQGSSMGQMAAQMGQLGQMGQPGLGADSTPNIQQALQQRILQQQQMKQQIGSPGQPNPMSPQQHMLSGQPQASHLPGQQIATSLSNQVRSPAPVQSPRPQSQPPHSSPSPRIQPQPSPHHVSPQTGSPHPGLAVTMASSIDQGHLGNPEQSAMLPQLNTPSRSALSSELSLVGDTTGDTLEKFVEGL
How it was run: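 Primary mouse hepatocytes treated with 3 μM compound and 100 μM 8-Br-cAMP. Nuclear and cytoplasmic fractions separated with a commercial kit; FOXO1 detected by western blot.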

Adipocyte = assay: Inhibition of lipogenesis in mouse adipocytes isolated stromal vascular cells assessed as decrease in SREBP-1c mRNA expression measured after 24 hrs by RT-qPCR assay; format: functional, cell-based
How it was run: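 Stromal vascular cells from inguinal WAT of C57BL/6 mice, grown in DMEM/F12 + 10% FBS at 37 °C, 10% CO2. At confluence, induced 48 h with 5 μg/ml insulin, 1 μM dexamethasone, 0.5 mM isobutylmethylxanthine, then 6 days in 5 μg/ml insulin; fully differentiated day 8. Mature adipocytes exposed to inhibitor 24 h. Total RNA by Trizol, SYBR Green RT-qPCR; protein by western blot.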

Mus musculus [15] = assay: Anti-obesity activity in 6 hrs fasted C57BL/6 mouse supplemented with normal chow diet assessed as effect on fasting blood glucose at 20 mg/kg/day, ip administered for 1 week; format: functional, organism-based; conditions: time 1.0 weeks
How it was run: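 8-week-old male C57BL/6 mice on normal chow, ip 20 mg·kg−1·day−1 for 7 days. Blood glucose measured randomly fed or after 6 h or 16 h fasting, as the line states. Mean ± SEM, n = 5–9.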

Mus musculus [16] = assay: Inhibition of lipogenesis in C57BL/6 mouse supplemented with normal chow diet assessed as effect on ACADVL mRNA expression at 20 mg/kg/day, ip administered for 1 week measured by RT-qPCR assay; format: functional, organism-based; conditions: time 1.0 weeks; how it was run: as §1
Hepatocyte [17] = assay: Inhibition of lipogenesis in mouse primary hepatocytes assessed as decrease in ChREBP protein expression at 3 uM in presence of 100 nM insulin and 5 to 25 mM glucose measured after 18 hrs by western blot analysis; format: functional, cell-based

SMILES: CNC(=O)Nc1ccc2c(c1)CCS21OC(=O)N(CC(=O)N(Cc2ccc(F)cc2)[C@@H](C)C(F)(F)F)C1=O (stereo partly drawn)
- Activity (Mus musculus [1]): Active
- inhibition (Mus musculus [2]): Active
- inhibition (Hepatocyte [3]): Active
- inhibition (Hepatocyte [4]): Active
- inhibition (Hepatocyte [5]): Active
- inhibition (Mus musculus [6]): Active
- inhibition (Mus musculus [7]): inactive
- inhibition (Hepatocyte [8]): Active
- inhibition (Mus musculus [9]): Active
- inhibition (Mus musculus [10]): Active
- Activity (Mus musculus [11]): Active
- inhibition (Mus musculus [12]): Active
- inhibition (Mus musculus [13]): Active
- inhibition [14]: Active
- inhibition (Adipocyte): Active
- Activity (Mus musculus [15]): inactive
- inhibition (Mus musculus [16]): inactive
- inhibition (Hepatocyte [17]): Active
